Activity and Ki data for one compound are collected here from ChEMBL document CHEMBL2401625, “Synthesis and evaluation of pharmacological properties of some new xanthone derivatives with piperazine moiety” (Bioorg Med Chem Lett, 2013).

The term Ki denotes the equilibrium dissociation constant of an inhibitor or competing ligand from its target.

Series [1] relates to Mus musculus. Kind of series: Anticonvulsant activity in CF1 mouse assessed as protection against maximal electroshock-induced seizures at 100 mg/kg, ip after 0.5 hrs. The class given is functional, organism-based. On the set-up: dose 100 mg/kg. In outline:
(§1)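 Mice given compound i.p. at 30, 100 or 300 mg/kg and tested 0.5 or 4 h after dosing. Seizures were induced by maximal electroshock (MES) or subcutaneous metrazole (ScMet). Prevention of seizures counts as protection. Result is recorded as number of animals protected over number tested.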
In general terms: Protection in the maximal electroshock model is a classic sign of anticonvulsant action.

Series [2] relates to Mus musculus. Kind of series: Anticonvulsant activity in CF1 mouse assessed as protection against subcutaneous metrazole-induced seizures at 100 mg/kg, ip after 4 hrs. Type of series: functional, organism-based. Further details: dose 100 mg/kg. In outline: as §1
Series [3] deals with Rattus norvegicus. Kind of series: Neurotoxicity in Sprague-Dawley rat assessed as minimal motor impairment at 30 mg/kg, po after 1 hr by rotorod test. Conditions: in vivo.
The target in series [4] is 5-hydroxytryptamine receptor 7 (Homo sapiens, UniProt P34969). Kind of series: Displacement of [3H]5-CT from human 5HT7b receptor expressed in HEK293 cells after 1 hr. The class given is cell-based. A general note: Loss of bound radioactivity is the signal in a displacement assay; it reports binding, not function.
Series [5] concerns the target T1, 5-hydroxytryptamine receptor 1A (Homo sapiens, UniProt P08908).
T1 sequence (P08908 whole entry): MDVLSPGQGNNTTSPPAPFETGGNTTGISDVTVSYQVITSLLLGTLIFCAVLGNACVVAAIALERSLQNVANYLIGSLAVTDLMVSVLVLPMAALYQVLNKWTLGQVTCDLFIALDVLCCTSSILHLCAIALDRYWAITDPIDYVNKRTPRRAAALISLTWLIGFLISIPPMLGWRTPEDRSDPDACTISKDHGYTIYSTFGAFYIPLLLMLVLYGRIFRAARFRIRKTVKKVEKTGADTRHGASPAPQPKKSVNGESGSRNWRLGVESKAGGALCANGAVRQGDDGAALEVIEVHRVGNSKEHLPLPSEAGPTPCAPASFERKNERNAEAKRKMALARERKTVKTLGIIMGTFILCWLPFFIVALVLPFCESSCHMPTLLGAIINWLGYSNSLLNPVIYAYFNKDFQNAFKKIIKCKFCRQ
Kind of series: Displacement of [3H]8-OH-DPAT from human 5HT1A receptor expressed in HEK293 cells after 1 hr. The class given is cell-based.

Series [6] relates to Rattus norvegicus. Kind of series: Anticonvulsant activity in Sprague-Dawley rat assessed as protection against maximal electroshock-induced seizures at 30 mg/kg, po after 0.25 hrs. The class given is functional, organism-based. Further details: dose 30 mg/kg. In short, it runs like this: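 Rats dosed orally at 30 mg/kg and tested in MES at several time points after dosing. Protection means seizures were prevented. Result is recorded as number of animals protected over number tested.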

Series [7] relates to Rattus norvegicus. Kind of series: Neurotoxicity in Sprague-Dawley rat assessed as minimal motor impairment at 30 mg/kg, po after 4 hrs by rotorod test. Conditions: in vivo. (In general: In the rotarod test animals must keep their balance on a rotating rod.)
Series [8] has as its system Mus musculus. Kind of series: Anticonvulsant activity in CF1 mouse assessed as protection against subcutaneous metrazole-induced seizures at 30 mg/kg, ip after 4 hrs. Further details: dose 30 mg/kg. The class given is functional, organism-based. In outline:
as §1

In series [9] the target is T2, Adrenergic receptor alpha-1 (Rattus norvegicus, UniProt P15823+P23944+P43140).
T2 sequence (P15823 whole entry): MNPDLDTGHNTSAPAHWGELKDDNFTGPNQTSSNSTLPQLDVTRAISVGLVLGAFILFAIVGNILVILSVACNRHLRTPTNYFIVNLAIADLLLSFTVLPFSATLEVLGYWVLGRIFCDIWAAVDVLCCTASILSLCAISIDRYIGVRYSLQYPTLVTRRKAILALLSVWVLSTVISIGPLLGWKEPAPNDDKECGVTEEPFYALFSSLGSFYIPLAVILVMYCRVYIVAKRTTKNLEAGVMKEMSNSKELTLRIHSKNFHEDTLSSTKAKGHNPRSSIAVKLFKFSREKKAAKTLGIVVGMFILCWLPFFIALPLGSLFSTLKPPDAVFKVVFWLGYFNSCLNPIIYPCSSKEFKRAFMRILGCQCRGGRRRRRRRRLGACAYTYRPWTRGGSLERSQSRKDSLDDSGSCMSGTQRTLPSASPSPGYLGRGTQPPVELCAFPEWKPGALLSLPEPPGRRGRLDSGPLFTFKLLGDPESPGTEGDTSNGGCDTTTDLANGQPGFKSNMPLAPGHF
T2 sequence (P23944 whole entry): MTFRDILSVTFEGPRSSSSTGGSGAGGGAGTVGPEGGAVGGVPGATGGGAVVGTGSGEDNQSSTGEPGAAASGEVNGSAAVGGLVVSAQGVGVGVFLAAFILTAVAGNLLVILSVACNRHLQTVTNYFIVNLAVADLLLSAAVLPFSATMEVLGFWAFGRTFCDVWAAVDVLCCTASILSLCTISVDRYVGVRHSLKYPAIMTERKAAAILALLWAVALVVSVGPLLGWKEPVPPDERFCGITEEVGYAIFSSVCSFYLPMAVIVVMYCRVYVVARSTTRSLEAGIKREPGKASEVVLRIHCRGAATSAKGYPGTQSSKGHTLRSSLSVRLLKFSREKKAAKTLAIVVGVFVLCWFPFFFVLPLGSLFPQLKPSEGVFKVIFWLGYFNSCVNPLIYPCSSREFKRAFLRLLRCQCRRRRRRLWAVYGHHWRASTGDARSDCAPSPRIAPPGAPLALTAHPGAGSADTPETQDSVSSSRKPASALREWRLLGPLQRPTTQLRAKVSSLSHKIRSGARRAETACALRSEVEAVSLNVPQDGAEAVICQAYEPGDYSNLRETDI
T2 sequence (P43140 whole entry): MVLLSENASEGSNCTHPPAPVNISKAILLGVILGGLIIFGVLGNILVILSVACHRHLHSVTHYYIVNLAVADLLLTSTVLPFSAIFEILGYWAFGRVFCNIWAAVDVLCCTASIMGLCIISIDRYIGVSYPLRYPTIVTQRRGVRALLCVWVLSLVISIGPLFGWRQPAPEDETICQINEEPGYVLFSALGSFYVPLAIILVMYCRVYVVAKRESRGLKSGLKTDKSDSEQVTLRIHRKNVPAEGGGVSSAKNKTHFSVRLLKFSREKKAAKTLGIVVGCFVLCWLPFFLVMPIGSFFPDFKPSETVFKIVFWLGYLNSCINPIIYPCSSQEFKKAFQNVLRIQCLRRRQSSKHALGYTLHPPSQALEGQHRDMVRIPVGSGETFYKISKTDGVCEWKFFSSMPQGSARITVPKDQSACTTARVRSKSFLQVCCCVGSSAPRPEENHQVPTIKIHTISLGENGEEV
Kind of series: Displacement of [3H]prazosin from alpha1-adrenergic receptor in rat cerebral cortex after 30 mins by scintillation counting. The class given is tissue-based. In outline:
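Radioligand binding on rat brain tissue membranes, run in 96-well format. [3H]prazosin was used for α1 (n = 2) and [3H]CGP-12177 for β1 (n = 2). Ki was calculated by the Cheng–Prusoff equation.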

The subject of series [10] is Rattus norvegicus. Kind of series: Neurotoxicity in Sprague-Dawley rat assessed as minimal motor impairment at 30 mg/kg, po after 2 hrs by rotorod test. The following applies: in vivo.
In series [11] the target is 5-hydroxytryptamine receptor 6 (Homo sapiens, UniProt P50406). Kind of series: Displacement of [3H]LSD from human 5HT6 receptor expressed in HEK293 cells after 1 hr. Type of series: cell-based.
The test system of series [12] is Mus musculus. Kind of series: Anticonvulsant activity in CF1 mouse assessed as protection against subcutaneous metrazole-induced seizures at 100 mg/kg, ip after 0.5 hrs. The class given is functional, organism-based. Further details: dose 100 mg/kg. In short, it runs like this:
as §1

Molecules are shown by their SMILES. The source made the active and inactive calls. The rule behind the calls is not given here.

Chain of 5-hydroxytryptamine receptor 7 (P34969 whole entry): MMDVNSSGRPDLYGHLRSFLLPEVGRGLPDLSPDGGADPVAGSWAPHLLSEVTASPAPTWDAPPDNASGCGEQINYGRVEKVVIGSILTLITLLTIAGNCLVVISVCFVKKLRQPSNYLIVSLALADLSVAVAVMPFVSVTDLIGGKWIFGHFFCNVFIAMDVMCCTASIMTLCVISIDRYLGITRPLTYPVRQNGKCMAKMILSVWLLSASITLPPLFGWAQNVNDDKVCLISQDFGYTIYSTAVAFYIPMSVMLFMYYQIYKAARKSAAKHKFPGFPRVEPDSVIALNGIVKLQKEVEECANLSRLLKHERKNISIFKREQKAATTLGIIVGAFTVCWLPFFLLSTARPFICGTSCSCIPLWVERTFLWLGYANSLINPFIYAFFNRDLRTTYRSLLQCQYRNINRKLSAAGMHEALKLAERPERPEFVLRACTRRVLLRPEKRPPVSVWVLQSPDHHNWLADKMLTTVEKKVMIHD
Chain of 5-hydroxytryptamine receptor 6 (P50406 whole entry): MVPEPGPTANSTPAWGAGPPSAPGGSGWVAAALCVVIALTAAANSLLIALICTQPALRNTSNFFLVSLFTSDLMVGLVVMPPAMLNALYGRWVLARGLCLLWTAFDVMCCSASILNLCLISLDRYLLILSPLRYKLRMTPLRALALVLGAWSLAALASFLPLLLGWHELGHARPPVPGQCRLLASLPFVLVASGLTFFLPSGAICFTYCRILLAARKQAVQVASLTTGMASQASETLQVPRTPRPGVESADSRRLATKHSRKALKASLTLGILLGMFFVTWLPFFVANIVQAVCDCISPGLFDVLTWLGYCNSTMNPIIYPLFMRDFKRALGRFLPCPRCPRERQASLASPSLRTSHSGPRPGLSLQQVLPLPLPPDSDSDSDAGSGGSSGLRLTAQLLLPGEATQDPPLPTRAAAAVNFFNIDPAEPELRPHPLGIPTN

As for `Cl.Cl.Cl.O=c1c2ccc(Cl)cc2oc2c(CN3CCN(CCO)CC3)cccc12`, the outcome with Mus musculus [1] was Active. Further, the result with Mus musculus [2], with Rattus norvegicus [6], with Mus musculus [8] and in the series with Mus musculus [12] was inactive. Further, the Activity entry in the series with Rattus norvegicus [3], in the series on Rattus norvegicus [7] and with Rattus norvegicus [10] was “Non-toxic” each time. Besides, the Ki in series [4] worked out at 17.4 µM; in series [5] it was 4.5 µM; in [9] it was 3.93 µM; in series [11] it was 14.4 µM.
